Reference: ChEMBL document CHEMBL1781954, “Synthesis and antitumor activity of novel pyrido[2,3-d][1,2,4]triazolo[4,3-a]pyrimidin-5-one derivatives” (Eur J Med Chem, 2011)
≈ marks a conversion by molar mass, not a printed value.

Tested on: MCF7
Experiment: Cytotoxicity against human MCF7 cells assessed as inhibition of cell viability after 48 hrs by Sulforhodamine B assay
Type: functional, cell-based
Settings: MCF7, 48 h
Procedure, shortened: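 MCF7 cells seeded at 10⁴ cells/well and left 24 h to attach. Compounds in DMSO diluted with saline were added at 0, 1, 2.5, 5 and 10 (triplicate wells per dose). After 48 h at 37 °C in 5% CO₂, cells were fixed with trichloroacetic acid and stained 30 min with 0.4% SRB in 1% acetic acid. Bound dye was recovered in Tris-EDTA and read on an ELISA reader. IC50 was taken from surviving fraction versus concentration curves.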

SMILES	IC50
O=c1[nH]c(=S)[nH]c2nc(-c3ccccc3)cc(-c3ccc(Cl)cc3)c12	5.11 µg/mL (≈ 14 µM)
O=c1c2c(-c3ccc(Cl)cc3)cc(-c3ccccc3)nc2nc2[nH]ncn12	21.6 µg/mL (≈ 57.8 µM)
Cc1n[nH]c2nc3nc(-c4ccccc4)cc(-c4ccc(Cl)cc4)c3c(=O)n12	> 50 µg/mL
CCc1n[nH]c2nc3nc(-c4ccccc4)cc(-c4ccc(Cl)cc4)c3c(=O)n12	14 µg/mL (≈ 34.8 µM)
O=c1[nH][nH]c2nc3nc(-c4ccccc4)cc(-c4ccc(Cl)cc4)c3c(=O)n12	24.3 µg/mL (≈ 62.3 µM)
O=c1c2c(-c3ccc(Cl)cc3)cc(-c3ccccc3)nc2nc2[nH][nH]c(=S)n12	6.78 µg/mL (≈ 16.7 µM)
CSc1n[nH]c2nc3nc(-c4ccccc4)cc(-c4ccc(Cl)cc4)c3c(=O)n12	3.89 µg/mL (≈ 9.26 µM)
CCSc1n[nH]c2nc3nc(-c4ccccc4)cc(-c4ccc(Cl)cc4)c3c(=O)n12	5.2 µg/mL (≈ 12 µM)
O=c1c2c(-c3ccc(Cl)cc3)cc(-c3ccccc3)nc2nc2[nH]nc(SCc3ccccc3)n12	12.6 µg/mL (≈ 25.4 µM)
CCOC(=O)CSc1n[nH]c2nc3nc(-c4ccccc4)cc(-c4ccc(Cl)cc4)c3c(=O)n12	4.5 µg/mL (≈ 9.15 µM)
O=c1c2c(-c3ccc(Cl)cc3)cc(-c3ccccc3)nc2nc2[nH]nc(-c3ccccc3)n12	9.22 µg/mL (≈ 20.5 µM)
Cc1ccc(-c2n[nH]c3nc4nc(-c5ccccc5)cc(-c5ccc(Cl)cc5)c4c(=O)n23)cc1	9.07 µg/mL (≈ 19.6 µM)
Nc1n[nH]c2nc3nc(-c4ccccc4)cc(-c4ccc(Cl)cc4)c3c(=O)n12	3.74 µg/mL (≈ 9.62 µM)
O=c1c2c(-c3ccc(Cl)cc3)cc(-c3ccccc3)nc2nc2[nH]nc(CCl)n12	11.7 µg/mL (≈ 27.7 µM)
